# EBNA-1 inhibitor – blocks EBNA-1 binding to DNA. AID 1950. EBNA-1 DNA binding, fluorescence polarization. inhibition, % at 14.8 µM. actives 0.34% (n = 300,000); in the data active = inhibition above about 28%
# ZTA counter – ZTA (EBV) inhibition in EBNA-1 counter-screen | actives 0.15% (n = 320,000) | AID 2234 | ZTA-DNA binding, fluorescence polarization | P03206 | inhibition, % at 11 µM; in the data active = inhibition above about 33%
# Target sequence (P03206 whole entry, looked up): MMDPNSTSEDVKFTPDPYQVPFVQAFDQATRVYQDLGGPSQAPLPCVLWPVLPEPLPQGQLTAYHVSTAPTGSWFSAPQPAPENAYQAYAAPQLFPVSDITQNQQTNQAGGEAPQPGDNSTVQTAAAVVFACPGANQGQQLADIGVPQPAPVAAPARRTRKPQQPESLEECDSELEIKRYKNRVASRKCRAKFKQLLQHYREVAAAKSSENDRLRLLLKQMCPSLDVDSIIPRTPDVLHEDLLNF
# core dimer inh – HCV core protein dimerization inhibition. TR-FRET GST/Flag-core106 dimerization, 1536-well. inhibition, % at 5 µM. actives 0.33% (n = 300,000);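 active = inhibition above the mean of all tested compounds plus 3 SD, set per screening campaign, cut at about 45% in these data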
#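 Assay system – GST-tagged and Flag-tagged HCV core protein residues 1-106 · Quantity – core106 proteins, GST 13.5 nM and Flag 17 nM · Benchmarks – unlabelled core106 and no-GST-core106 wells · Read-out basis – percent inhibition of core106 dimerization signal · Detection – time-resolved FRET, ex 340 nm, em 617 and 671 nm · Schedule – 4 h at 22.5 °C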
# ALR H2O2 inh – human ALR oxidase inhibition via reduced H2O2; purified ALR, DTT oxidation, H2O2 HRP-luminol luminescence; inhibition, % (no concentration beside the values); actives 3.8% (n = 290,000);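 active = mean replicate inhibition above about 79%, with every replicate also reaching it, limit read from the data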
# Target sequence (P55789 whole entry, looked up): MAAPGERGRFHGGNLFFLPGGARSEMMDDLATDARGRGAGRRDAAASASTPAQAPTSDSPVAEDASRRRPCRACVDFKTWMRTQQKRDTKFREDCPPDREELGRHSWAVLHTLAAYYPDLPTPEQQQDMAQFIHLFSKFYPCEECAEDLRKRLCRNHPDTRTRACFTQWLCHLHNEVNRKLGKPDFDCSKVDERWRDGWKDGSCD
# NS3 helicase inh – HCV NS3 helicase inhibition | actives 0.56% (n = 290,000) | inhibition, % at 10.9 µM | NS3 helicase DNA unwinding, Cy5 molecular beacon fluorescence | AID 1800;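 active = inhibition above the mean of all tested compounds plus 3 SD, set per campaign, cut at about 35% in these data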
#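 System: HCV NS3 helicase fragment; control set: DMSO and thioflavine S; technique: Cy5 fluorescence at 0 and 60 min, beacon hairpin quenching; reagent: beacon DNA duplex substrate plus ATP; replicates: singlicate; schedule: 1 h reaction at 25 °C, ATP-initiated; medium: MOPS buffer pH 6.5 with MgCl2, DTT, Tween20, BSA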
# PfM18AAP inh – PfM18AAP enzyme inhibition | AID 1822 | inhibition, % at 7.35 µM | recombinant PfM18AAP, H-Glu-NHMec fluorogenic cleavage | actives 1.2% (n = 290,000);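 active = inhibition above the campaign mean inhibition over all tested compounds plus 3 SD, cut at about 28% in these data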
# Numbers stand for hits; – = inactive; · = no result given; ! = a repeat was not active. Only some compounds are listed: those with a hit (about 5.2% of all), similar ones and a draw of the others.
SMILES,EBNA-1 inhibitor,ZTA counter,core dimer inh,ALR H2O2 inh,NS3 helicase inh,PfM18AAP inh
O=C(O)CCn1cc(C=C2C(=O)NC(=O)NC2=O)c(-c2cc3ccccc3oc2=O)n1,–,–,–,97,–,–
CC(C)(C)c1nc(NCc2ccc3c(c2)OCO3)c2nnn(Cc3ccccc3Cl)c2n1,–,–,–,·,–,–
Cc1ccc(/C=C2\C(=O)NC(=O)N(CCc3ccc(F)cc3)C2=O)o1,–,–,–,–,–,–
COc1ccccc1-n1c(-c2ccccc2)nc2ccccc2c1=O,·,·,·,·,–,–
C/C(=N\Nc1ccccc1)c1c(O)n(-c2ccccc2)c(=O)[nH]c1=O,–,–,–,99,–,–
CCN1C(=O)NC(=O)/C(=C\c2cn(CC(=O)N3CCCCC3C)c3ccccc23)C1=O (stereo not drawn),–,–,–,–,–,–
C/C(=N\Nc1ccccc1)c1c(O)n(C)c(=O)n(C)c1=O,–,–,–,99,–,–
CCN(CC)c1ccc(C=C2C(=O)NC(=S)NC2=O)cc1,–,–,–,99,–,–
CN=C(SCc1ccccc1)c1c(O)n(C)c(=O)n(C)c1=O,–,–,–,98,–,–
CCCc1c(C)nc(-c2ccc(C)cc2)nc1OC(=O)N(C)C,–,–,–,–,–,–
COC(=O)C1=C(c2ccc(F)cc2F)C[C@@H]2CC[C@H]1N2C(=O)NC(C)C,·,–,·,–,·,·
CC/C(=N\NC(=S)Nc1ccccc1)c1c(O)[nH]c(=O)[nH]c1=O,–,–,–,99,–,–
CC1(O)CCN2C(=O)CCc3cccc1c32 (stereo not drawn),·,–,·,97,·,·
C=CCN1C(=O)c2ccccc2Sc2ccc(C(=O)N3CCC4(CC3)OCCO4)cc21,–,–,–,–,–,–
CN1C(=O)c2ccccc2NC(=O)C1Cc1ccccc1 (stereo not drawn),–,–,–,98,–,–
CN(C)c1ccc(/C=C/[N+](=O)[O-])cc1,–,–,–,98,–,31
c1ccc(Nc2ccc(Nc3ccccc3)cc2)cc1,·,–,·,98,·,·
C/C(=N\NC(=O)c1ccccc1O)c1c(O)n(Cc2ccccc2)c(=O)[nH]c1=O,–,–,–,–,–,–
C/C(=N\NC(=O)c1ccccc1)c1c(O)n(C2CCCCC2)c(=O)[nH]c1=O,–,–,–,93,–,–
CCN1CCN(c2cc(N3CCCC3)c([N+](=O)[O-])cc2F)CC1,–,–,–,–,–,–
CCN(CC)c1ccc(CN(C)CCc2ccc(OC)c(OC)c2)cc1,–,–,–,99,–,–
COc1cc(C(=O)OC2C[C@H]3CC[C@@H](C2)N3)ccc1O (stereo partly drawn),–,–,–,84,–,–
O=C(c1ccc2c(c1)N(Cc1ccccc1)CCS2)N1CCC2(CC1)OCCO2,–,–,–,85,–,–
Cc1nc2ccccc2c(=O)n1-c1ccc(Br)cc1[N+](=O)[O-],–,–,–,·,–,–
O=[N+]([O-])c1ccc(Nc2ccccc2)cc1,–,–,–,–,–,–
SMILES,EBNA-1 inhibitor,ZTA counter,core dimer inh,ALR H2O2 inh,NS3 helicase inh,PfM18AAP inh
CCCCn1c(O)c(C(C)=NCC2CCCO2)c(=O)[nH]c1=O (stereo not drawn),–,–,–,·,–,–
CN1CCN(c2c(N)c(=O)oc3ccccc23)CC1,–,–,–,99,–,–
Cc1ccc2c(c1)=C/C(=C\c1c(O)[nH]c(=S)[nH]c1=O)C(=O)N=2,–,–,–,97,–,–
O=P1(Nc2ccc(F)cc2)COc2ccccc2OC1,–,–,–,–,–,–
CCC(=NCCC(c1ccccc1)c1ccccc1)c1c(O)n(C)c(=O)n(C)c1=O,–,–,–,–,–,–
COC(=O)c1ccccc1OP1(=O)COc2ccccc2OC1,–,–,–,99,–,–
CCCCn1c(O)c(/C=N/NC(=O)c2ccncc2)c(=O)[nH]c1=S,–,–,–,99,–,–
CCN(CC)c1ccc(CNCCc2ccccc2F)cc1,–,–,–,99,–,–
COC(=O)C1=C(c2ccc(S(C)(=O)=O)cc2)C[C@@H]2CC[C@H]1N2C(=O)NCCS(C)=O (stereo partly drawn),–,–,–,·,·,·
Cc1ccc(C2C(S(C)(=O)=O)=C(O)C(=O)N2c2ccccc2)cc1 (stereo not drawn) (tested in a mixture with another compound),–,–,–,–,–,–
COc1cc(/C=C/c2nc3ccccc3c(=O)n2-c2ccc(O)cc2)ccc1O,–,–,–,–,–,–
CN1C(=O)N(C)C(=O)C2(Cc3c(ccc4ccccc34)N(C)C2)C1=O,–,–,–,99,–,–
COC(=O)C(O)(c1ccc(N=Cc2ccccc2O)c(C)c1)C(F)(F)F (stereo not drawn),–,–,–,–,–,–
Cc1nn(Cc2ccccc2)c(Cl)c1C(=O)NC1CCCc2ccccc21 (stereo not drawn),–,–,–,–,–,–
Cc1c(CC(=O)N2C[C@H]3C[C@@H](C2)c2cccc(=O)n2C3)c(=O)oc2cc(O)c(Cl)cc12,–,–,–,–,–,–
ClCCNc1nc2ccc(Cl)cc2[nH]1,–,–,–,98,–,–
CCC(C(=O)N1CCC2(CC1)OCCO2)n1c2ccccc2c2nc(=O)cc(C)n21 (stereo not drawn),–,–,–,–,–,–
OC12Oc3ccccc3C=C1N1CCC2CC1 (stereo not drawn),–,–,–,–,–,–
c1ccc(OCC2CO2)cc1 (stereo not drawn),·,–,·,–,·,·
CN1CCN(c2ccccc2N)CC1,–,–,–,–,–,–
Cn1c(O)c(/C=N/NC(=O)c2ccncc2)c(=O)[nH]c1=S,–,–,–,–,–,–
O=C1NC(=O)C(=Cc2ccc3c(c2)OCO3)C(=O)N1,–,–,–,–,–,–
c1ccc(-c2[nH]c[n+](CC3CO3)c2-c2ccccc2)cc1 (stereo not drawn),–,40,–,–,–,–
CCN1CCN(Cc2cc(Br)cc(Br)c2O)CC1,–,–,–,99,–,–
c1cncc(C2Nc3cccc4cccc(c34)N2)c1,–,–,–,–,–,35!
SMILES,EBNA-1 inhibitor,ZTA counter,core dimer inh,ALR H2O2 inh,NS3 helicase inh,PfM18AAP inh
CN1C(=O)C(C2c3ccccc3C(=O)N2Cc2ccccc2)C(=O)N(C)C1=O (stereo not drawn),–,–,–,–,–,–
C/C(=N\Nc1ccccc1)c1c(O)n(Cc2ccccc2)c(=O)[nH]c1=O,–,–,–,98,–,–
CC(C)OC(=O)Cc1ccccc1,·,–,·,–,·,·
Nc1ccc(S(=O)(=O)N2CCCCC2c2cccnc2)cc1 (stereo not drawn),–,–,–,90,–,–
CCN1CCN(Cc2cc(Br)ccc2O)CC1,–,–,–,–,–,–
COc1ccc(CCN(C)Cc2ccc(F)cc2F)cc1OC,–,–,–,–,–,–
OC1(c2ccccc2F)CC2CCC(C1)N2CCN1CCOCC1 (stereo not drawn),–,–,–,–,–,–
O=c1c2ccccc2nc(/C=C/c2ccccn2)n1-c1ccccc1,118,151,–,–,–,–
